Reference: ChEMBL document CHEMBL4680118, “Cerpegin-derived furo[3,4-c]pyridine-3,4(1H,5H)-diones enhance cellular response to interferons by de novo pyrimidine biosynthesis inhibition” (Eur J Med Chem, 2020)
Active and inactive are the calls of the source. No cut-off for these calls is given here.

What was measured:
Format in all cases: cell-based
[1] = target: T1, Dihydroorotate dehydrogenase (quinone), mitochondrial (Homo sapiens, UniProt Q02127); assay: Inhibition of DHODH in human HEK293 cells assessed as reduction in intracellular pyrimidine level measured after 24 hrs by HPLC coupled spectrophotometry
T1 sequence (Q02127 whole entry): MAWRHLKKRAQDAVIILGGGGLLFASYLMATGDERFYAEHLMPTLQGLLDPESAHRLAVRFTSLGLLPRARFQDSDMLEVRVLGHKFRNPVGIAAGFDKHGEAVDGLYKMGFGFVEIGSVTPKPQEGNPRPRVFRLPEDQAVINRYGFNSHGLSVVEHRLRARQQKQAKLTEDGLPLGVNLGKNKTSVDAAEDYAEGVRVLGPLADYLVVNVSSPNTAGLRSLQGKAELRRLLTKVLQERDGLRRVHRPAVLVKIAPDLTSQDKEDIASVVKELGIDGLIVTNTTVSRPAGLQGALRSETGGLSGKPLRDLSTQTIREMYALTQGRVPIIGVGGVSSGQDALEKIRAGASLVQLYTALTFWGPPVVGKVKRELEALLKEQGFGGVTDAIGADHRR
How it was run: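 HEK-293 cells plated at 1×10^6 per well, treated 24 h later with compound (80 µM final) or DMSO for 24 h. Pellets deproteinized with 6% perchloric acid, neutralized with Na2CO3, analysed by C18 HPLC at 45°C with ion-pair phosphate/MeOH gradient, detected at 254 nm against reference nucleoside calibration curves. Normalized to viable cell number and DMSO controls.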

[2] = target: T1, Dihydroorotate dehydrogenase (quinone), mitochondrial; assay: Inhibition of DHODH in human HEK293 cells transfected with ISRE-luciferase reporter gene assessed as increase in 250 IU/ml IFN-alpha stimulated IFIT2 mRNA expression at 80 uM measured after 16 hrs by RT-qPCR analysis relative to control
How it was run: (§1)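 ISRE-Luc HEK cells co-treated with increasing IFN-α concentrations and DMSO or compound (80 µM) for 16 h. Total RNA extracted from 2×10^5 cells with DNase step; qPCR 35 cycles. CT values normalized to RPL13A and unstimulated controls (2^-ΔΔCT), expressed as fold change versus DMSO alone. Three independent experiments; two-way ANOVA with Bonferroni.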

[3] = target: T1, Dihydroorotate dehydrogenase (quinone), mitochondrial; assay: Inhibition of DHODH in human HEK293 cells transfected with ISRE-luciferase reporter gene assessed as increase in 60 IU/ml IFN-alpha stimulated IFIT5 mRNA expression at 80 uM measured after 16 hrs by RT-qPCR analysis relative to control
How it was run: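 HEK-293 ISRE-Luc cells (DMEM, 10% FCS, 37°C, 5% CO2) were given increasing IFN-α doses together with DMSO or compound at 80 μM, then harvested at 16 h. RNA was extracted from 2×10^5 cells with DNase treatment. Transcripts were run by qPCR for 35 cycles and normalized to RPL13A and to unstimulated controls by 2^-ΔΔCT. Values are fold change versus DMSO; three independent experiments; two-way ANOVA with Bonferroni.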

[4] = target: T1, Dihydroorotate dehydrogenase (quinone), mitochondrial; assay: Inhibition of DHODH in human HEK293 cells transfected with ISRE-luciferase reporter gene assessed as increase in 30 IU/ml IFN-alpha stimulated PKR mRNA expression at 80 uM measured after 16 hrs by RT-qPCR analysis relative to control; how it was run: as §1
[5] = target: T1, Dihydroorotate dehydrogenase (quinone), mitochondrial; assay: Inhibition of DHODH in human HEK293 cells transfected with ISRE-luciferase reporter gene assessed as increase in 125 IU/ml IFN-alpha stimulated PML mRNA expression at 80 uM measured after 16 hrs by RT-qPCR analysis relative to control; how it was run: as §1

`O=C1OC2(CCCCC2)c2ccn(C3CC3)c(=O)c21` was tested, and the inhibition [1] was “Active”, the fold change (FC) [2] was 165 and the fold change (FC) [3] was 3. It also gave a fold change (FC) [4] of 2 and a fold change (FC) [5] of 5.
